From PubChem BioAssay

Target: Muscarinic acetylcholine receptor M4 (Homo sapiens) (UniProt P08173)
Assay: compounds altering M4/GIRK thallium flux, either direction, primary screen, M4 allosteric agonist project, cell-based, HEK293 M4/GIRK, BTC-AM (AID 625);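 also: thallium influx through GIRK channels coupled to M4 in HEK293 cells with BTC-AM dye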
Conditions: at 10 µM, actives lie on both sides;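 active = fluorescence slope after compound addition differing from the mean of all tested samples at 99.7% confidence, mostly higher but some lower; inactive = the rest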
Method in brief: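 Material: M4/GIRK1/GIRK2 stable HEK293 cell line. Medium: pH 7.3 thallium assay buffer. Dosing: single compound concentration, 10 µM final. Schedule: 1 h dye loading, 2 min kinetic read. Measured by: kinetic fluorescence with BTC-AM dye. Read-out: post-addition slope, 15–24 s, of baseline-normalized fluorescence. Benchmarks: carbachol and DMSO controls.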

Muscarinic acetylcholine receptor M4 (Homo sapiens), sequence (P08173 whole entry, looked up): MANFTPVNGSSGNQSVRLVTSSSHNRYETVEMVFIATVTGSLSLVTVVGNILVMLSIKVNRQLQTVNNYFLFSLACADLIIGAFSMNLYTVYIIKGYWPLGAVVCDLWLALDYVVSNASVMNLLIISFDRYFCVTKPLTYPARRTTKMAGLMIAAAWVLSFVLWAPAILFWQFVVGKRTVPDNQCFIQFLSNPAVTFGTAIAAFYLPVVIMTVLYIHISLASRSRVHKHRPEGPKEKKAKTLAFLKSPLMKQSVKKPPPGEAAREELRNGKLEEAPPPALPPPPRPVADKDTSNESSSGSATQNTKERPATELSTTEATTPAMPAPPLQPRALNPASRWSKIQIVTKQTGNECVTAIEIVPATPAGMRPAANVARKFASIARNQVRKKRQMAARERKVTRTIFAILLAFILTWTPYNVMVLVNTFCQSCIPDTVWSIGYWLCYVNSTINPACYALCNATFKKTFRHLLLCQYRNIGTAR

Fluorescence slope, inactive:
Cc1ccc(S(=O)(=O)N2CCOCC2)cc1C(=O)Nc1ccc(-c2cn3ccsc3n2)cc1 0.00613
Cc1ccc(S(=O)(=O)NCCc2ccncc2)cc1 0.00601
O=C(NCc1ccco1)C1Cc2ccccc2CN1S(=O)(=O)c1ccccc1F (stereo not given) 0.0061
Cc1ccccc1NC(=O)c1c(F)c(F)c(F)c(F)c1F 0.00407
CC(C(=O)N1CC2(C)CC1CC(C)(C)C2)N1C(=O)c2ccccc2C1=O (stereo not given) 0.00376
O=c1c2c3nc4ccccc4nc3n(CC3CCCO3)c2ncn1CCc1ccccc1 (stereo not given) 0.00514
COC(=O)C1=C(C)NC(=O)C1(NC(=O)c1cccnc1)C(F)(F)F (stereo not given) 0.00444
CCCn1c2ccccc2c2nnc(SCC(=O)OCC)nc21 0.00386
O=C(Nc1ccc(Cl)cc1C(=O)Nc1ccncc1)c1ccco1 0.00491
COCCOC(=O)C1=C(C)N=c2s/c(=C\c3cccs3)c(=O)n2C1c1cccs1 (stereo not given) 0.00423
Cc1cc2ncc(C(=O)Nc3ccccc3)c(C)n2n1 0.00501
Cn1c(SC/C=C/c2ccccc2)nnc1-c1cnccn1 0.00503
CCn1c(=O)n(CC(=O)Nc2cc(OC)ccc2OC)c(=O)c2ccccc21 0.00496
CCOC(=O)COc1ccc(S(=O)(=O)N2CCc3ccccc3C2)cc1 0.00522
COc1cc(-c2c(C#N)c(N)nc3c2CCCC3)cc(OC)c1OC 0.0058
